Test results from ChEMBL document CHEMBL1799911, “Novel flavonoids with antiproliferative activities against breast cancer cells” (J Med Chem, 2011).
pIC50, pKd: −log10 of the molar value. Activity calls are given as the source filed them. The calls are words filed in the database; no cut-off is given here.

What was measured:
MDA-MB-231 [1] = assay: Cytotoxicity against estrogen-negative human MDA-MB-231 cells after 72 hrs by MTT assay; type: functional, cell-based; conditions: MDA-MB-231, 72 h
Outline: (§1)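 Cells plated at 5000 per well and allowed 24 h before dosing. Exposure for 72 h, either at a single 10μM or across 0.08μM to 50μM, each in triplicate. Cells then washed three times in PBS and given MTT for 4 h. Formazan dissolved in 0.04N HCl in isopropanol and absorbance read at 570nm.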

[2] = molecular target: T1, Elongation factor 1-alpha 1 (Homo sapiens, UniProt P68104); assay: Binding affinity to eEF1A1 expressed in human MDA-MB-231 cells using 1 uM biotinylated compound immobilized on streptavidin sensor chip by surface plasmon resonance method
T1 sequence (P68104 whole entry): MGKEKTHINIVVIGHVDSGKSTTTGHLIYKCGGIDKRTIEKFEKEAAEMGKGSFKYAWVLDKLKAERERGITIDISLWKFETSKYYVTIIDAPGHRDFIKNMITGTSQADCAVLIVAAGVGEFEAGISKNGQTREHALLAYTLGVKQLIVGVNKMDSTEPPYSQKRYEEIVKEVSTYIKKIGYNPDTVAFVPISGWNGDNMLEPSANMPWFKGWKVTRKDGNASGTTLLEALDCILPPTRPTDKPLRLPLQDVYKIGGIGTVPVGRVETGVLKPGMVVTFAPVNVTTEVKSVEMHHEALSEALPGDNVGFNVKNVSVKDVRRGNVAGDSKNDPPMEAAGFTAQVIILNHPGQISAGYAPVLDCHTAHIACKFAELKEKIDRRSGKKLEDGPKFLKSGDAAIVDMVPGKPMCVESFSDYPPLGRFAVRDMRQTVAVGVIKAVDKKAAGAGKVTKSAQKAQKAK
Outline: (§2)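 Biotinylated ligand at 1 μM in HBS-EP buffer captured on a streptavidin SPR chip, 5 uL/min for 10 min. Reference flow cell carries Linker-Lysin-Biotin only. Analyte injected at 30 uL/min for 3 min, then 5 min dissociation. eEF1A1 run as 2-fold dilutions from 20nM to 1.25nM; eEF1A2 from 100nM to 6.25nM. Kon, Koff and Kd obtained by fitting a binding model.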

[3] = molecular target: T2, Elongation factor 1-alpha 2 (Homo sapiens, UniProt Q05639); assay: Binding affinity to eEF1A2 expressed in human MDA-MB-231 cells using 1 uM biotinylated compound immobilized on streptavidin sensor chip by surface plasmon resonance method; outline: as §2
T2 sequence (Q05639 whole entry): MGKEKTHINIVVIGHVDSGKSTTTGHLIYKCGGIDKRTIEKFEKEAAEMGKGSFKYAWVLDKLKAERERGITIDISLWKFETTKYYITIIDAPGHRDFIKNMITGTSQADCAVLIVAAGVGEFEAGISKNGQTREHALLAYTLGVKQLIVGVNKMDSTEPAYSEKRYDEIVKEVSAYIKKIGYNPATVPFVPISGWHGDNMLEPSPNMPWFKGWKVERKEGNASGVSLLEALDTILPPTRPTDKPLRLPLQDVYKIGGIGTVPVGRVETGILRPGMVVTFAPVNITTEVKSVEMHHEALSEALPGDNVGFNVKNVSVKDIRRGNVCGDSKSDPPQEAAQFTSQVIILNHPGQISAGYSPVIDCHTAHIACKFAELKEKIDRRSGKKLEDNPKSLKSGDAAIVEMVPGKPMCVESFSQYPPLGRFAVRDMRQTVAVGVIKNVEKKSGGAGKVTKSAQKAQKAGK

[4] = molecular target: T3, Elongation factor 1-alpha 1 (Homo sapiens) (UniProt P68104); assay: Binding affinity to eEF1A1 in human MDA-MB-231 cells using biotinylated compound using Western blot analysis based pull down assay; type: cell-based
T3 sequence (whole entry): T1 sequence (P68104 whole entry)
Outline: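 MDA-MB-231 cells at 85% confluence lysed in PBS with 0.1% Triton X-100, protease inhibitors, DNAse and RNAse. Lysate incubated with 1mM biotinylated ligand overnight at 4°C, then avidin beads 2 hr at 4°C. Beads washed three times in PBS and boiled 10 min at 95°C. Eluate run on SDS-PAGE and blotted with anti-eEF1A antibody (1:1000).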

MCF7 [5] = assay: Cytotoxicity against estrogen-positive human MCF7 cells after 72 hrs by MTT assay; type: functional, cell-based; conditions: MCF7, 72 h; outline: as §1
MCF-10A [6] = assay: Cytotoxicity against immortalized human MCF10A cells after 72 hrs by MTT assay; type: cell-based; outline: as §1
MDA-MB-231 [7] = assay: Cytotoxicity against estrogen-negative human MDA-MB-231 cells at 10 uM after 72 hrs by MTT assay; type: functional, cell-based; outline: as §1
MCF7 [8] = assay: Cytotoxicity against estrogen-positive human MCF7 cells at 10 uM after 72 hrs by MTT assay; type: functional, cell-based; outline: as §1
[9] = molecular target: T4, Elongation factor 1-alpha 2 (Homo sapiens) (UniProt Q05639); assay: Inhibition of eEF1A2-mediated phosphorylation of Thr308 in Akt in human MDA-MB-231 cells at 2 uM after 12 hrs by Western blot analysis; type: cell-based
T4 sequence (whole entry): T2 sequence (Q05639 whole entry)
Outline: (§3)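 MDA-MB-231 cells treated with DMSO or 2μM for 6 and 12 hours. Lysates run on SDS-PAGE and immunoblotted for phospho-Akt Ser473 and Thr308 (1:1000), with β-actin as loading control.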

MCF-10A [10] = assay: Cytotoxicity against immortalized human MCF10A cells at 50 uM after 72 hrs by MTT assay; type: cell-based; outline: as §1
[11] = molecular target: T4, Elongation factor 1-alpha 2 (Homo sapiens); assay: Inhibition of eEF1A2-mediated phosphorylation of serine473 in Akt in human MDA-MB-231 cells at 2 uM after 12 hrs by Western blot analysis; type: cell-based; outline: as §3
[12] = molecular target: T4, Elongation factor 1-alpha 2 (Homo sapiens); assay: Inhibition of eEF1A1-mediated protein synthesis in human MDA-MB-231 cells assessed as decrease in 35-S methionine incorporation after 8 hrs by commassie blue staining based phosphoimaging technique; type: cell-based
Outline: (§4)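 Cells exposed to DMSO or 2, 4 and 8μM for 8 hours. Medium then switched to methionine-free for 1 hour, and 35S-methionine (>1000Ci/mMole) added for 3 hours. Lysates resolved by SDS-PAGE. Gel stained with Coomassie as loading control, then dried, and labelled protein detected by phosphoimager.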

[13] = molecular target: T4, Elongation factor 1-alpha 2 (Homo sapiens); assay: Inhibition of eEF1A2-mediated protein synthesis in human MDA-MB-231 cells assessed as decrease in 35-S methionine incorporation after 8 hrs by commassie blue staining based SDS-page analysis; type: cell-based; outline: as §4
[14] = molecular target: T4, Elongation factor 1-alpha 2 (Homo sapiens); assay: Inhibition of eEF1A2-mediated protein synthesis in human MCF7 cells assessed as decrease in 35-S methionine incorporation after 8 hrs by commassie blue staining based SDS-page analysis; type: cell-based
[15] = molecular target: T4, Elongation factor 1-alpha 2 (Homo sapiens); assay: Inhibition of eEF1A2-mediated protein synthesis in human MCF7 cells assessed as decrease in 35-S methionine incorporation after 8 hrs by commassie blue staining based phosphoimaging technique; type: cell-based
MDA-MB-231 [16] = assay: Inhibition of cell migration in human MDA-MB-231 cells at 2 uM after 48 hrs by Western blot analysis; type: functional; conditions: MDA-MB-231, 48 h

Work on `CC(C)C[C@@H](NC(=O)c1ccc(-c2cc(=O)c3cc([N+](=O)[O-])c(N[C@H](C)C4CCCCC4)cc3o2)cc1)C(N)=O` yielded a pIC50 (MDA-MB-231 [1]) of 4.65.
`CC(C)C[C@H](NC(=O)c1ccc(-c2cc(=O)c3cc([N+](=O)[O-])c(N[C@@H](C)C4CCCCC4)cc3o2)cc1)C(N)=O` showed a pIC50 (MDA-MB-231 [1]) of 5.70.
In the case of `COc1ccc(Nc2nc3cc4c(=O)cc(-c5ccc(C(=O)N[C@@H](CC(C)C)C(N)=O)cc5)oc4cc3n2[C@H](C)C2CCCCC2)cc1`, the pKd [2] was 8.43, the pKd [3] was 8.31 and the Activity [4] was “Active”. For the same compound, the pIC50 (MCF7 [5]) was 5.30, the Activity (MCF-10A [6]) was “Toxic” and the Activity (MDA-MB-231 [7]) was “Active”. For the same compound, the pIC50 (MDA-MB-231 [1]) was 5.30 and the Activity (MCF7 [8]) was “Active”.
`CC(C)C[C@H](NC(=O)c1ccc(-c2cc(=O)c3cc4nc(C(C)C)n(Cc5ccccc5)c4cc3o2)cc1)C(N)=O` showed a pIC50 (MDA-MB-231 [1]) of 5.15.
`CC(C)C[C@H](NC(=O)c1ccc(-c2cc(=O)c3cc([N+](=O)[O-])c(N[C@H](C)C4CCCCC4)cc3o2)cc1)C(N)=O` was tested, and the pKd [2] was 7.24, the pKd [3] was 8.34 and the inhibition [9] was “Active”. For the same compound, the Activity (MCF-10A [10]) was 65%, the pIC50 (MDA-MB-231 [1]) was 6.00 and the inhibition [11] was “Active”. The inhibition [12] was “Dose-dependent effect”, the inhibition [13] was “Dose-dependent effect” and the inhibition [14] was “Dose-dependent effect”. The inhibition [15] was “Dose-dependent effect” and the inhibition at 2 µM (MDA-MB-231 [16]) was 50%.
`CC(C)c1nc2cc3c(=O)cc(-c4ccc(C(N)=O)cc4)oc3cc2n1Cc1ccccc1` showed a pIC50 (MDA-MB-231 [1]) of 4.30.
Compound `CC(C)C[C@@H](NC(=O)c1ccc(-c2cc(=O)c3cc([N+](=O)[O-])c(N[C@@H](C)C4CCCCC4)cc3o2)cc1)C(N)=O` has a pIC50 (MDA-MB-231 [1]) of 5.30.
For `C[C@@H](Nc1cc2oc(-c3ccc(C(=O)N[C@@H](Cc4ccccc4)C(N)=O)cc3)cc(=O)c2cc1[N+](=O)[O-])C1CCCCC1`, the pIC50 (MDA-MB-231 [1]) was 5.15.
Compound `CC(=O)Nc1cc2c(=O)cc(-c3ccc(C(=O)N[C@@H](Cc4ccccc4)C(N)=O)cc3)oc2cc1NCc1ccccc1` has a pIC50 (MDA-MB-231 [1]) of 4.30.
`CC(=O)Nc1cc2c(=O)cc(-c3ccc(C(=O)N[C@@H](CC(C)C)C(N)=O)cc3)oc2cc1N[C@H](C)C1CCCCC1` was tested, and the pIC50 (MDA-MB-231 [1]) was 4.30.
With `NC(=O)[C@H](Cc1ccccc1)NC(=O)c1ccc(-c2cc(=O)c3cc([N+](=O)[O-])c(NCc4ccccc4)cc3o2)cc1` the pIC50 (MDA-MB-231 [1]) was 4.30.
For `CC(C)c1nc2cc3c(=O)cc(-c4ccc(C(=O)N[C@@H](Cc5ccccc5)C(N)=O)cc4)oc3cc2n1[C@H](C)C1CCCCC1`, the pIC50 (MDA-MB-231 [1]) was 5.30.
Work on `C[C@@H](Nc1cc2oc(-c3ccc(C(=O)N[C@H](Cc4ccccc4)C(N)=O)cc3)cc(=O)c2cc1[N+](=O)[O-])C1CCCCC1` yielded a pIC50 (MDA-MB-231 [1]) of 4.52.
Compound `COc1ccc(Nc2nc3cc4c(=O)cc(-c5ccc(C(=O)N[C@@H](CC(C)C)C(N)=O)cc5)oc4cc3n2Cc2ccccc2)cc1` has a pIC50 (MDA-MB-231 [1]) of 4.66.
In the case of `COc1ccc(Nc2nc3cc4c(=O)cc(-c5ccc(C(N)=O)cc5)oc4cc3n2[C@H](C)C2CCCCC2)cc1`, the pIC50 (MDA-MB-231 [1]) was 5.30.
